# Results published in the RNAGym collection of RNA variant scans (doi:10.1126/science.aae0568).
# Variants at the floor of the assay were thinned out.
# B1: tRNA (parent)
# chain: GUUCCGUUGGCGUAAUGGUAACGCGUCUCCCUCCUAAGGAGAAGACUGCGGGUUCGAGUCCCGUACGGAACG
# Variants of: B1
# Assay: yeast fitness relative to wild type (ratio to wild type); higher = fitter; tRNA-Arg(CCU), competitive growth, 37 C, YPD
# Summary of the method: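 Amplicons of the tRNA-Arg(CCU) gene were sequenced, 100-nucleotide paired-end, from the start population and from each end population of a pooled yeast competition. The competition, in six parallel replicates, lasted 24 hours in YPD at 37°C. Fitness relative to wild type was calculated from changes in genotype frequencies. Genotypes had to have ≥ 100 starting reads, and estimates < 0.5 were set to 0.5.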
row,Variant,yeast fitness
1,GUUCCGUUGGCGUAAUGGUAACGCGUCUCCCUCCAAAGGAGGAGACUGCGGGUUCGAGUCCCGUACGGAACG [U35A A42G],0.681
2,GUUCCGUUGGCGUAAUGGUAACGCGUCUCCCUCCAUAGGAGAAGACUGCGGGUUCGGGUCCCGUACGGAACG [U35A A36U A57G],≤ 0.5
3,GUUCCGUUGGCGUAAUGGUAACGCGUCUCCCUCCAAAGGAGAAGACUGGGGGUUCGAAUACCGUACGGAACG [U35A C49G G58A C60A],≤ 0.5
4,GUUCCGUUGGCGUAAUGGUAACGCGUCUCCCUCUUAAGGAGAAGACAGCGGGUUCGAGUCCCGUACGGAUCG [C34U U47A A70U],0.534
5,GUUCCGUUGGCGUAAUGGUAACGCGUCUCCCUCCAAAGGAGAAGACUGCGGGUUCGAGUCCCGUACAGAACG [U35A G67A],0.714
6,GUUCCGUUGGCGUAAUGGUAACGCGUCUCCCUCUAAAGGAGAAGACUGCGGGUUCGCAUCCCGUACGGAUCG [C34U U35A A57C G58A A70U],0.586
7,GUUCCGUUGGCGUAAUGGUAACGCGUCUCCCUCCAAAGGAGAAGACUGCGGGUUCGAGUCCCCUACGGAACG [U35A G63C],0.56
8,GUUCCGUUGGCGUAAUGGUAACGCGUCUCCCUCCAAAGGAGAAGAAUGGGGAUUCGAGUUCCGUACGGGACG [U35A C46A C49G G52A C60U A69G],≤ 0.5
9,GUUCCGUUGGCGUAAUGGUAACGCGUCUCCCUCCAAAGGAGAAGACUGCGCGUUCGUGUCCCGUACGGAACG [U35A G51C A57U],0.539
10,GUUCCGUUGGCGUAAUGGUAACGCGUCUCCCUCUCAAGGAGAAGACUGCGGGUUCGAGUCCCGUACGGUACG [C34U U35C A69U],≤ 0.5
11,GUUCCGUUGGCGUAAUGGUAACGCGUCUCCCUCUUAAGGAGAAGACUGCGGGUCCGAGUCCCGUACGGAACG [C34U U54C],0.569
12,GUUCCGUUGGCGUAAUGGUAACGCGUCUCCCUCUUAAGGAGAAGACUGCGGGUGCGAGUCCCGUACGGAACG [C34U U54G],0.612
13,GUUCCGUUGGCGUAAUGGUAACGCGUCUCCCUCCAAAGGUGUAGACUGCGGGUUGGAGUCCCGUACGGAACG [U35A A40U A42U C55G],≤ 0.5
14,GUUCCGUUGGCGUAAUGGUAACGCGUCUCCCUCCAAAGGAGAAGAAUGGGGGUUCGAGUCCCGUACGGAACG [U35A C46A C49G],≤ 0.5
15,GUUCCGUUGGCGUAAUGGUAACGCGUCUCCCUCUUAAGGAGAAGACUGCGGGUUCGACUCCCGUACGGACCG [C34U G58C A70C],≤ 0.5
16,GUUCCGUUGGCGUAAUGGUAACGCGUCUCCCUCUUAAGGAGAAGACUGCGGGUUCGAGUCCCGUACCGAACG [C34U G67C],0.723
17,GUUCCGUUGGCGUAAUGGUAACGCGUCUCCCUCCAAAGGAGAAGACUGCGGGUUCGAGUUCCGUACGGAACG [U35A C60U],≤ 0.5
18,GUUCCGUUGGCGUAAUGGUAACGCGUCUCCCUCCAAAGGAGAAGACUGCGGGUUCGAGUACCGUACGGAACG [U35A C60A],0.535
19,GUUCCGUUGGCGUAAUGGUAACGCGUCUCCCUCCAAAGGAGAAGACUGCAGGUUCGAGUCCCGUACGGUACG [U35A G50A A69U],0.621

row,Variant,yeast fitness
1,GUUCCGUUGGCGUAAUGGUAACGCGUCUCCCUCUUAAGGAGAAGACUGCGGGUUCGAGUCCCCUACGGAACG [C34U G63C],≤ 0.5
2,GUUCCGUUGGCGUAAUGGUAACGCGUCUCCCUCUUAAGGAGAAGACUGCGGGUUCGAGUCCCGUACACAACG [C34U G67A G68C],0.653
3,GUUCCGUUGGCGUAAUGGUAACGCGUCUCCCUCUUAAGGAGAAGACCGCGGGUUCGAGUCCCGUACGGUACG [C34U U47C A69U],0.506
4,GUUCCGUUGGCGUAAUGGUAACGCGUCUCCCUCCAAAGGAGAAGACUGCGGGUUCGCGUCCCGAACGAAACG [U35A A57C U64A G68A],≤ 0.5
5,GUUCCGUUGGCGUAAUGGUAACGCGUCUCCCUCUUAAGGAGAAGACUGCGGGUUCGACUCCCAUACGGACCG [C34U G58C G63A A70C],≤ 0.5
6,GUUCCGUUGGCGUAAUGGUAACGCGUCUCCCUCCAAGGGGGAUGCCUGCGGGUUCGAGUCCCGUACGGAACG [U35A A37G A40G A43U A45C],≤ 0.5
7,GUUCCGUUGGCGUAAUGGUAACGCGUCUCCCUCCAAAGGAGAAGACUGCGGGUUCGCGUCCCGUACGGAACG [U35A A57C],≤ 0.5
8,GUUCCGUUGGCGUAAUGGUAACGCGUCUCCCUCCAAAGGAGAAGACUGCGGGUUCAAGUCCCGUACGGAACG [U35A G56A],0.817
9,GUUCCGUUGGCGUAAUGGUAACGCGUCUCCCUCCAAAGGAGACGAUUGCGGGUUCGAGUCCCGUACGGAACG [U35A A43C C46U],≤ 0.5
10,GUUCCGUUGGCGUAAUGGUAACGCGUCUCCCUCUUAAGGAGAAGACUGCGGGUUCGAGUCCCGUACGAAACG [C34U G68A],0.774
11,GUUCCGUUGGCGUAAUGGUAACGCGUCUCCCUCCAAAGGAGAAGACUGCGGGUUCGAGUCCCGUAUGGUACG [U35A C66U A69U],≤ 0.5
12,GUUCCGUUGGCGUAAUGGUAACGCGUCUCCCUCUUAAGGAGAAGACUGCGGGUUCGAGUCCCGUACGUCACG [C34U G68U A69C],≤ 0.5
13,GUUCCGUUGGCGUAAUGGUAACGCGUCUCCCUCCAAAGGAGAAGACUGCGGGUUCGAGUCACGUACGGAUCG [U35A C61A A70U],≤ 0.5
14,GUUCCGUUGGCGUAAUGGUAACGCGUCUCCCUCCAAAGGAGAAGACUGCGGGUUCGAGUCUCGUACGGAACG [U35A C61U],0.765
15,GUUCCGUUGGCGUAAUGGUAACGCGUCUCCCUCUUAAGGAGAAGACUGCGGGUCCGAGUCCCGUACGGAUCG [C34U U54C A70U],≤ 0.5
16,GUUCCGUUGGCGUAAUGGUAACGCGUCUCCCUCUCAAGGAGAAGGCUGCGGGUACGAGUCCCGUACGGAACG [C34U U35C A45G U54A],0.704
17,GUUCCGUUGGCGUAAUGGUAACGCGUCUCCCUCCAAAGGAGAAGACUGCGGGUUCGAGUCCAGUACGGAACG [U35A C62A],≤ 0.5
18,GUUCCGUUGGCGUAAUGGUAACGCGUCUCCCUCCAAAGGAGAAGACUGCGGGUUCGAGUCCCGUCCGGAACG [U35A A65C],0.781
